According to ChEMBL document CHEMBL1275496, “In vivo pharmacodynamic target investigation for micafungin against Candida albicans and C. glabrata in a neutropenic murine candidiasis model” (Antimicrob Agents Chemother, 2008):
Values after ≈ are worked out from the molar mass of the structure shown. *1 amine or outer side, *2 acyl side, *3 side chain or, on linkers, in order; H or OH if unused. Where a SMILES comes first, the peptide text is derived from it. Bridges are numbered along the chain shown (N, C = ends). [ ]: non-standard residue; d: D form. The star is where a group is joined. hTyr(3S-OH,4S-OH,3'-OSO3H) = N[C@H](C(=O)O)[C@H](O)[C@@H](O)c1ccc(O)c(OS(=O)(=O)O)c1; Orn(4R-OH,5R-OH) = O=C([C@H](C[C@@H](O)[C@@H](O)N[*:3])N[*:1])[*:2]; Pro(3S-OH,4S-Me) = C[C@H]1CN[C@H](C(=O)O)[C@H]1O; X1 = CCCCCOc1ccc(-c2cc(-c3ccc(C(=O)*)cc3)no2)cc1; Gln(3R-OH) = NC(=O)C[C@@H](O)[C@H](N)C(=O)O; Hyp = O=C(O)[C@@H]1C[C@@H](O)CN1

What was measured:
[1] = AUC (0 to infinity) in Candida infected ICR/Swiss neutropenic mouse at 20 mg/kg, ip; format: ADME, organism-based; design: time infinity, dose 20 mg/kg, route intraperitoneal; settings: plasma
Procedure, shortened: (§1)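 Single intraperitoneal micafungin doses (80, 20, 5 mg/kg in 0.2 ml, 0.15 M NaCl) given to infected neutropenic mice. Serum was taken from 3 mice per time point at 1, 2, 4, 6, 8, 12, 24 and 48 h. Drug was measured by microbiologic assay with C. albicans K1 (LLOQ 0.12 μg/ml). Noncompartmental analysis; half-life by nonlinear least squares; AUC by trapezoidal rule.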

[2] = test system: Nakaseomyces glabratus; experiment: Fungistatic activity against Candida glabrata isolate 5376 infected in ICR/Swiss neutropenic mouse after 24 hrs; format: functional
Procedure, shortened: (§2)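 Neutropenic female ICR/Swiss mice received cyclophosphamide sc at 150 mg/kg on day −4, 100 mg/kg on day −1 and 100 mg/kg on day +2. Mice were infected iv via the tail vein, and ip micafungin in 0.15 M NaCl started 2 h later. Six dose levels from 0.078 to 80 mg/kg/24 h were given q24h for 4 days, 3 mice per dose. Kidney CFU were counted at 96 h. The static dose was derived from a sigmoid Emax (Hill) fit.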

[3] = Ratio of fAUC in ICR/Swiss neutropenic mouse at static dose of 0.06 mg/kg, ip after 24 hrs to MIC for Candida glabrata isolate 32930; format: functional; settings: route intraperitoneal
[4] = Ratio of fAUC in ICR/Swiss neutropenic mouse at 1-Log kill dose of 1.40 mg/kg, ip after 24 hrs to MIC for Candida glabrata isolate 33609; format: functional; settings: dose 1.4 mg/kg; route intraperitoneal
[5] = Ratio of AUC in ICR/Swiss neutropenic mouse at static dose of 2.53 mg/kg, ip after 24 hrs to MIC for Candida albicans isolate 98-17; format: functional; settings: route intraperitoneal
[6] = test system: Nakaseomyces glabratus; experiment: Antifungal activity against Candida glabrata isolate 34341 by CLSI method; format: functional
Procedure, shortened: (§3)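 Broth microdilution per CLSI M27-A2. The MIC was read at partial inhibition (M1) and at complete inhibition (M2) against the drug-free control. Done in duplicate on four separate occasions and reported as the mean.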

[7] = test system: Candida albicans; experiment: Fungistatic activity against Candida albicans isolate K1 infected in ICR/Swiss neutropenic mouse after 24 hrs; format: functional; procedure, shortened: as §2
[8] = (§4) Cmax in Candida infected ICR/Swiss neutropenic mouse at 20 mg/kg, ip; format: ADME, organism-based; design: dose 20 mg/kg, route intraperitoneal; settings: ICR/Swiss, in vivo; procedure, shortened: as §1
[9] = test system: Mus musculus; experiment: as §4; format: ADME, organism-based; design: dose 20 mg/kg, route intraperitoneal; settings: in vivo; procedure, shortened: as §1
[10] = test system: Candida albicans; experiment: Antifungal activity against Candida albicans isolate K1 infected in ICR/Swiss neutropenic mouse assessed as dose required for 1-log kill after 24 hrs; format: functional
Procedure, shortened: (§5)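 Neutropenic mice (cyclophosphamide sc 150 mg/kg day −4, 100 mg/kg day −1 and +2) infected iv by tail vein 2 h before therapy. Micafungin given ip every 24 h for 4 days at six fourfold-spaced dose levels, 0.078–80 mg/kg/24 h, 3 mice per group. Kidney CFU read at 96 h. Hill-model fit; dose giving 1 log10 below start-of-therapy burden.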

[11] = Ratio of AUC in ICR/Swiss neutropenic mouse at 1-Log kill dose of 10.4 mg/kg, ip after 24 hrs to MIC for Candida albicans isolate 98-210; format: functional; settings: route intraperitoneal
[12] = test system: Candida albicans; experiment: Fungistatic activity against Candida albicans isolate 98-17 infected in ICR/Swiss neutropenic mouse after 24 hrs; format: functional; procedure, shortened: as §2
[13] = Ratio of AUC in ICR/Swiss neutropenic mouse at 1-Log kill dose of 6.70 mg/kg, ip after 24 hrs to MIC for Candida glabrata isolate 570; format: functional; settings: dose 6.7 mg/kg; route intraperitoneal
[14] = Ratio of AUC in ICR/Swiss neutropenic mouse at 1-Log kill dose of 1.40 mg/kg, ip after 24 hrs to MIC for Candida glabrata isolate 33609; format: functional; settings: dose 1.4 mg/kg; route intraperitoneal
[15] = Ratio of fAUC in ICR/Swiss neutropenic mouse at 1-Log kill dose of 4.08 mg/kg, ip after 24 hrs to MIC for Candida albicans isolate K1; format: functional; settings: route intraperitoneal
[16] = Ratio of AUC in ICR/Swiss neutropenic mouse at static dose of 1.98 mg/kg, ip after 24 hrs to MIC for Candida albicans isolate 580; format: functional; settings: route intraperitoneal
[17] = test system: Nakaseomyces glabratus; experiment: Antifungal activity against Candida glabrata isolate 5592 infected in ICR/Swiss neutropenic mouse assessed as dose required for 1-log kill after 24 hrs; format: functional; procedure, shortened: as §5
[18] = test system: Nakaseomyces glabratus; experiment: Fungistatic activity against Candida glabrata isolate 34341 infected in ICR/Swiss neutropenic mouse after 24 hrs; format: functional; procedure, shortened: as §2
[19] = Ratio of AUC in ICR/Swiss neutropenic mouse at static dose of 0.90 mg/kg, ip after 24 hrs to MIC for Candida glabrata isolate 5376; format: functional; settings: dose 0.9 mg/kg; route intraperitoneal
[20] = Half life in Candida infected ICR/Swiss neutropenic mouse at 20 mg/kg, ip; format: ADME, organism-based; design: dose 20 mg/kg, route intraperitoneal; settings: in vivo; procedure, shortened: as §1
[21] = test system: Nakaseomyces glabratus; experiment: Antifungal activity against Candida glabrata; format: functional
Procedure, shortened: (§6)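 Broth microdilution MIC per CLSI M27-A2. Two endpoints were read against the drug-free control well: partial inhibition (M1, CLSI recommended) and complete inhibition (M2). Tests were run in duplicate on four separate occasions, and the value is the mean.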

[22] = Ratio of fAUC in ICR/Swiss neutropenic mouse at static dose of 2.84 mg/kg, ip after 24 hrs to MIC for Candida albicans isolate 98-210; format: functional; settings: route intraperitoneal
[23] = species on record: Homo sapiens; experiment: fAUC in healthy human at 100 mg/day; format: ADME, organism-based; settings: in vivo
[24] = test system: Candida albicans; experiment: Antifungal activity against Candida albicans isolate K1 by CLSI method; format: functional; procedure, shortened: as §6
[25] = test system: Nakaseomyces glabratus; experiment: Antifungal activity against Candida glabrata isolate 37661 by CLSI method; format: functional; procedure, shortened: as §3
[26] = Ratio of AUC in ICR/Swiss neutropenic mouse at 1-Log kill dose of 20.6 mg/kg, ip after 24 hrs to MIC for Candida glabrata isolate 37661; format: functional; settings: route intraperitoneal
[27] = Ratio of AUC in ICR/Swiss neutropenic mouse at 1-Log kill dose of 4.60 mg/kg, ip after 24 hrs to MIC for Candida albicans isolate 98-17; format: functional; settings: dose 4.6 mg/kg; route intraperitoneal
[28] = test system: Candida albicans; experiment: Antifungal activity against Candida albicans isolate 580 infected in ICR/Swiss neutropenic mouse assessed as dose required for 1-log kill after 24 hrs; format: functional; procedure, shortened: as §5
[29] = test system: Candida albicans; experiment: Antifungal activity against Candida albicans isolate 98-17 infected in ICR/Swiss neutropenic mouse assessed as dose required for 1-log kill after 24 hrs; format: functional; procedure, shortened: as §5
[30] = test system: Nakaseomyces glabratus; experiment: Antifungal activity against Candida glabrata isolate 570 infected in ICR/Swiss neutropenic mouse assessed as dose required for 1-log kill after 24 hrs; format: functional; procedure, shortened: as §5
[31] = test system: Nakaseomyces glabratus; experiment: Fungistatic activity against Candida glabrata isolate 33609 infected in ICR/Swiss neutropenic mouse after 24 hrs; format: functional; procedure, shortened: as §2
[32] = test system: Nakaseomyces glabratus; experiment: Fungistatic activity against Candida glabrata isolate 570 infected in ICR/Swiss neutropenic mouse after 24 hrs; format: functional; procedure, shortened: as §2
[33] = test system: Nakaseomyces glabratus; experiment: Antifungal activity against Candida glabrata isolate 33609 infected in ICR/Swiss neutropenic mouse assessed as dose required for 1-log kill after 24 hrs; format: functional; procedure, shortened: as §5
[34] = AUC in healthy human at 100 mg/day; format: ADME, organism-based; settings: plasma
[35] = Ratio of fAUC in ICR/Swiss neutropenic mouse at 1-Log kill dose of 2.0 mg/kg, ip after 24 hrs to MIC for Candida glabrata isolate 5376; format: functional; settings: route intraperitoneal

CCCCCOc1ccc(-c2cc(-c3ccc(C(=O)N[C@H]4C[C@@H](O)[C@@H](O)NC(=O)[C@@H]5[C@@H](O)[C@@H](C)CN5C(=O)[C@H]([C@H](O)CC(N)=O)NC(=O)[C@H]([C@H](O)[C@@H](O)c5ccc(O)c(OS(=O)(=O)O)c5)NC(=O)[C@@H]5C[C@@H](O)CN5C(=O)[C@H]([C@@H](C)O)NC4=O)cc3)no2)cc1 [MICAFUNGIN] (X1-[Orn(4R-OH,5R-OH)]T[Hyp][hTyr(3S-OH,4S-OH,3'-OSO3H)][Gln(3R-OH)][Pro(3S-OH,4S-Me)]; lactam 1-C)
AUC(0-inf) [1]: 520 µg·h/mL
Activity [2]: 0.9 mg/kg
fAUC/MIC [3]: 0.5
fAUC/MIC [4]: 6.5
RatioAUC/MIC [5]: 2333
MIC [6]: 0.12 µg/mL (≈ 0.0945 µM)
MIC50 [6]: 0.06 µg/mL (≈ 0.0472 µM)
Activity [7]: 2.84 mg/kg
Cmax [8]: 28000 ng/mL
Cmax [9]: 28 µg/mL
Activity [10]: 4.08 mg/kg
RatioAUC/MIC [11]: 18400
Activity [12]: 2.53 mg/kg
RatioAUC/MIC [13]: 12066
RatioAUC/MIC [14]: 2600
fAUC/MIC [15]: 18.8
RatioAUC/MIC [16]: 7857
Activity [17]: 5.46 mg/kg
Activity [18]: 2.18 mg/kg
RatioAUC/MIC [19]: 3571
half-life [20]: 780 min
MIC50 [21]: 0.015 µg/mL (≈ 0.0118 µM)
MIC90 [21]: 0.015 µg/mL (≈ 0.0118 µM)
fAUC/MIC [22]: 13
fAUC [23]: 0.32 mg·h/L
MIC [24]: 0.03 µg/mL (≈ 0.0236 µM)
MIC50 [24]: 0.016 µg/mL (≈ 0.0126 µM)
MIC [25]: 0.25 µg/mL (≈ 0.197 µM)
MIC50 [25]: 0.25 µg/mL (≈ 0.197 µM)
RatioAUC/MIC [26]: 2080
RatioAUC/MIC [27]: 4233
Activity [28]: 2.36 mg/kg
Activity [29]: 4.6 mg/kg
Activity [30]: 6.7 mg/kg
Activity [31]: 0.41 mg/kg
Activity [32]: 3.76 mg/kg
Activity [33]: 1.4 mg/kg
AUC [34]: 126 µg·h/mL
fAUC/MIC [35]: 19.7
